Assay results collected from several papers.
Protocols differ between the studies behind these lines.
TACR3: Neuromedin-K receptor (TACR3, Homo sapiens, UniProt P29371)
ADORA1: Adenosine receptor A1 (ADORA1, Homo sapiens, UniProt P30542)
MAP4K3: Mitogen-activated protein kinase kinase kinase kinase 3 (MAP4K3, Homo sapiens, UniProt Q8IVH8)
OTUD6B: Deubiquitinase OTUD6B (OTUD6B, Homo sapiens, UniProt Q8N6M0)

c1ccc(C(NCCNC(c2ccccc2)c2ccccc2)c2ccccc2)cc1 — inhibition (TACR3; cell-free assay; 10 µM): 61%
CCN(CC)CCCC[C@H](NC(=O)[C@H](CC(C)C)NC(=O)[C@H](C)NC(=O)[C@H](Cc1ccccc1)NC(=O)c1ccc(C(C)(C)C)cc1)C(=O)N[C@@H](CO)C(=O)OC — inhibition (TACR3; ligand displacement; radioligand; 10 µM): 8%
O[C@H]1[C@H](n2cnc3c(NC(C4CCCCC4)C4CCCCC4)nc(Cl)nc32)[C@H]2C[C@@]2(CCl)[C@H]1O — inhibition (ADORA1; ligand displacement; radioligand; 10 µM): 63%
C#Cc1n[nH]c2c(-c3cn([C@@H](C)c4ccccn4)c(=O)[nH]c3=O)cc(F)cc12 — inhibition (MAP4K3; enzyme activity; inhibitor; 0.1 µM): -2.5%
CCCCSC[C@@]12C[C@@H]1[C@@H](n1cnc3c(NC(C4CCCC4)C4CCCC4)nc(Cl)nc31)[C@H](O)[C@@H]2O — inhibition (ADORA1; ligand displacement; radioligand; 10 µM): -1%
C#Cc1n[nH]c2c(-c3cn([C@@H](C)c4ccccc4)c(=O)[nH]c3=O)cc(F)cc12 — inhibition (MAP4K3; enzyme activity; inhibitor; 0.1 µM): -1.9%
COc1cc(Nc2ncc(F)c(Nc3ccc4c(n3)NC(=O)C(C)(C)O4)n2)cc(OC)c1OC — inhibition (MAP4K3; binding; competition with immobilised ligand; 10 µM): 52%
CN(C)C(=O)COC(=O)Cc1ccc(OC(=O)c2ccc(NC(=N)N)cc2)cc1 — inhibition (Ubiquitin carboxyl-terminal hydrolase 5 (USP5, Homo sapiens, UniProt P45974); enzyme activity; inhibitor; 10 µM): 1%
CCOC(=O)[C@@]12C[C@@H]1[C@@H](n1cnc3c(NC(C4CCCC4)C4CCCC4)nc(Cl)nc31)[C@H](O)[C@@H]2O — inhibition (ADORA1; ligand displacement; radioligand; 10 µM): 55%
CNC(=O)[C@H](Cc1ccccc1)NC(=O)[C@H](CC(C)C)[C@H](CSc1cccs1)C(=O)NO — inhibition (Matrilysin (MMP7, Homo sapiens, UniProt P09237); enzyme activity; inhibitor; 100 pM): 4%
O[C@H]1[C@H](n2cnc3c(NC(C4CCCC4)C4CCCC4)nc(Cl)nc32)[C@H]2C[C@@]2(CSc2ccccc2F)[C@H]1O — inhibition (ADORA1; ligand displacement; radioligand; 10 µM): -6%
CCOC(=O)c1ccc(OC(=O)CCCCCNC(=N)N)cc1 — inhibition (OTUD6B; enzyme activity; inhibitor; 10 µM): 3%
C[C@H](C(=O)N[C@H]1COc2ccccc2[C@@H]1S(C)(=O)=O)c1ccc(F)cc1 — inhibition (TACR3; cell-free assay; 10 µM): -11%
N=C(N)c1ccc2cc(OC(=O)c3ccc(N=C(N)N)cc3)ccc2c1 — inhibition (OTUD6B; enzyme activity; inhibitor; 10 µM): 9%
Cn1cc(-c2cccc(N3CCc4c(sc5c4CC(C)(C)C5)C3=O)c2CO)cc(Nc2ccncn2)c1=O — inhibition (Inhibitor of nuclear factor kappa-B kinase subunit alpha (CHUK, Homo sapiens, UniProt O15111); enzyme activity; inhibitor; 1 µM): -5%
